Results on two compounds are retold here after ChEMBL document CHEMBL5149984, “Discovery of HN37 as a Potent and Chemically Stable Antiepileptic Drug Candidate” (J Med Chem, 2021).

pIC50: −log10 of the molar value.

A short description of data set [1]: Clearance in Kunming mouse plasma at 2 mg/kg, iv measured upto 24 hrs by LC-MS/MS method. The format is ADME, organism-based. A digest of the protocol: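 Male KM mice fasted 12 h before and 2 h after iv dosing at 2 mg/kg (oral formulation of 5% DMSO/5% Tween 80/saline diluted with saline containing 1% Tween 80); n = 3 per time point. Blood from the retro-orbital venous plexus at 0.083–24 h; plasma extracted with acetonitrile plus internal standard and analysed by LC−MS/MS.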

The nature of data set [2]: Oral bioavailability in Kunming mouse plasma at 5 mg/kg measured upto 24 hrs by LC-MS/MS method. The format is ADME, organism-based. A digest of the protocol: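 Male KM mice (18−24 g) fasted 12 h before and 2 h after dosing, given 5 mg/kg orally in 5% DMSO/5% Tween 80/90% normal saline (n = 3 per time point). Aortic blood taken at 0.25–24 h and whole brain collected. Acetonitrile extraction with internal standard, then LC−MS/MS. Bioavailability calculated against the 2 mg/kg i.v. arm.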

The nature of data set [3]: Cmax in Sprague-Dawley rat at 2 mg/kg, po measured upto 24 hrs by LC-MS/MS method. The format is ADME, organism-based. The conditions noted are these: in vivo. The arrangement: time < 24 hrs, dose 2 mg/kg, route po. A digest of the protocol: (§1)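 Male SD rats (180−220 g) dosed orally at 2, 6 or 20 mg/kg in escalating fashion, handled as in the mouse study: 12 h fast, acetonitrile extraction of plasma, LC−MS/MS quantification. AUC0−t by trapezoidal method to the last measurable concentration.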

Data set [4] in a line: AUC(0 to t) in Sprague-Dawley rat at 6 mg/kg, po measured upto 24 hrs by LC-MS/MS method. The format is ADME, organism-based. The arrangement: dose 6 mg/kg, time < 24 hrs, route po. The conditions noted are these: in vivo. The procedure, abridged: as §1
A short description of data set [5]: Half life in Sprague-Dawley rat at 6 mg/kg, po measured upto 24 hrs by LC-MS/MS method. The format is ADME, organism-based. The conditions noted are these: in vivo. The procedure, abridged: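 Male SD rats (180−220 g) given single oral doses of 2, 6 and 20 mg/kg; handled as in the mouse PK study (fasted 12 h before and 2 h after dosing, 5% DMSO/5% Tween 80/90% saline formulation). In a separate 6 mg/kg p.o. set, blood and brain were sampled together. Plasma and brain levels by LC−MS/MS.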

Data set [6] is described as follows: Metabolic stability in rat liver microsomes assessed as half life. The format is ADME, Microsome. (Liver microsomes are a subcellular fraction often used to study metabolism.)
Data set [7] is described as follows: Metabolic stability in mouse liver microsomes assessed as half life. The format is ADME, Microsome.
Another data set concerns the target Cytochrome P450 2C19 (Homo sapiens, UniProt P33261). In words: Time dependent inhibition of human liver microsome CYP2C19 preincubated for 0.5 hrs in presence or absence of NADPH followed by substrate addition by LC-MS/MS method. The format is ADME, microsomes. The procedure, abridged:
(§2)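 Human liver microsomes preincubated 0.5 h with 0.10–50 μM test compound, with or without NADPH, then CYP-specific probe substrate added and incubation continued. Metabolite measured by LC-MS/MS; % activity remaining relative to no-compound control; IC50 fitted by Probit model. For CYP3A4, midazolam 1′-hydroxylation and testosterone 6β-hydroxylation were read separately.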

For the next data set, the target named is Cytochrome P450 2D6 (Homo sapiens, UniProt P10635). In words: Time dependent inhibition of human liver microsome CYP2D6 preincubated for 0.5 hrs in presence or absence of NADPH followed by substrate addition by LC-MS/MS method. The format is ADME, microsomes. The procedure, abridged:
as §2

In the next data set the target is Cytochrome P450 3A4 (Homo sapiens, UniProt P08684). In words: Time dependent inhibition of human liver microsome CYP3A4 preincubated for 0.5 hrs in presence or absence of NADPH followed by testosterone addition by LC-MS/MS method. The format is ADME, microsomes. The procedure, abridged: as §2
For the next data set, the target named is Cytochrome P450 2B6 (Homo sapiens, UniProt P20813). The experiment in a line: Time dependent inhibition of human liver microsome CYP2B6 preincubated for 0.5 hrs in absence of NADPH followed by substrate addition by LC-MS/MS method. The format is ADME, microsomes. The procedure, abridged: as §2
Data set [8] concerns CHO. In words: Agonist activity at rat KCNQ3 A278T mutant expressed in CHO cells assessed as shift of half voltage of maximal activation at 0.1 uM by patch clamp method. The format is cell-based. Particulars: filed as agonist. The procedure, abridged: (§3)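 Whole-cell patch clamp at room temperature on CHO cells (DMEM/F12, 10% FBS) transiently co-transfected with EGFP and hKCNQ1, rKCNQ2, rKCNQ3 A278T, hKCNQ4 or hKCNQ5; KCNQ2/3 at 1:1 cDNA ratio. Pipette solution 145 mM KCl, 5 mM MgATP, pH 7.3; bath 140 mM NaCl, 5 mM KCl, pH 7.4, under perfusion. V1/2 from Boltzmann fits; I/I0 is current amplitude with versus without compound; n = 4−6.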
Background: Patch clamp records ionic current or voltage across a cell membrane.

Data set [9] addresses Potassium voltage-gated channel subfamily KQT member 2 (Rattus norvegicus) (UniProt O88943). In words: Potency index, ratio of retigabine EC50 to test compound EC50 for agonist activity at rat KCNQ2 channel expressed in CHO cells by patch clamp method. The format is cell-based.
For data set [10], the species on record is Rattus norvegicus. The experiment in a line: Potency index, ratio of retigabine ED50 to test compound ED50 for anticonvulsant activity in MES induced rat model of seizure after 1 hr. The format is functional.
For data set [11], the species on record is Rattus norvegicus. In words: Potency index, ratio of Topiramate ED50 to test compound ED50 for anticonvulsant activity in MES induced rat model of seizure after 1 hr. The format is functional.
Data set [12] has as its target T1, Potassium voltage-gated channel subfamily KQT member 1 (Homo sapiens, UniProt P51787).
T1 sequence (P51787 whole entry): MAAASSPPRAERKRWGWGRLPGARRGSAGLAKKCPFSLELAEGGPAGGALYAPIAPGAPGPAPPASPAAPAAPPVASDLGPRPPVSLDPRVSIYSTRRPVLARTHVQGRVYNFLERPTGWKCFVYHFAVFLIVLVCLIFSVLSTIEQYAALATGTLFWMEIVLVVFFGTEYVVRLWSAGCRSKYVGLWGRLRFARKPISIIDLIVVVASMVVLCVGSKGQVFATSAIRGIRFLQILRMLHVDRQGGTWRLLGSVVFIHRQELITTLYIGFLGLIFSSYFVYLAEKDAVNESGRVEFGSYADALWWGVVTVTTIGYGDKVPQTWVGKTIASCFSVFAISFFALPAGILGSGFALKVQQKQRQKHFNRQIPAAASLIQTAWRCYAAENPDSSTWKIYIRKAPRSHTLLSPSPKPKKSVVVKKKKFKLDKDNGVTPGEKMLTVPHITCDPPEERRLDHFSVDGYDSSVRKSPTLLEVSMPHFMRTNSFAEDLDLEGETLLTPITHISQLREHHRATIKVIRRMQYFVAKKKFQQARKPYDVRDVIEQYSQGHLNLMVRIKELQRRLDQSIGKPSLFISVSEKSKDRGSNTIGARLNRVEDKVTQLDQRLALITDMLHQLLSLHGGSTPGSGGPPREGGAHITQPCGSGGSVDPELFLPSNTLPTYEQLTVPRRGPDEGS
The experiment in a line: Agonist activity at human KCNQ1 channel expressed in CHO cells assessed as shift of half voltage of maximal activation at 10 uM by patch clamp method. The format is cell-based. The procedure, abridged: as §3

In data set [13] the test system is CHO. In words: Agonist activity at rat KCNQ3 A278T mutant expressed in CHO cells assessed as shift of half voltage of maximal activation at 10 uM by patch clamp method. The format is cell-based. Particulars: filed as agonist. The procedure, abridged: as §3
For data set [14], the system named is CHO. The experiment in a line: Agonist activity at rat KCNQ3 A278T mutant expressed in CHO cells assessed as amplitude change of outward current at 10 uM by patch clamp method. The format is cell-based. The conditions noted are these: filed as agonist. A digest of the protocol:
as §3

Data set [15] concerns the target Potassium voltage-gated channel subfamily KQT member 5 (Homo sapiens) (UniProt Q9NR82). In words: Agonist activity at human KCNQ5 channel expressed in CHO cells assessed as amplitude change of outward current at 10 uM by patch clamp method. The format is cell-based. The conditions noted are these: filed as agonist. A digest of the protocol: as §3

Sequence of Potassium voltage-gated channel subfamily KQT member 2 (Rattus norvegicus) (O88943 whole entry): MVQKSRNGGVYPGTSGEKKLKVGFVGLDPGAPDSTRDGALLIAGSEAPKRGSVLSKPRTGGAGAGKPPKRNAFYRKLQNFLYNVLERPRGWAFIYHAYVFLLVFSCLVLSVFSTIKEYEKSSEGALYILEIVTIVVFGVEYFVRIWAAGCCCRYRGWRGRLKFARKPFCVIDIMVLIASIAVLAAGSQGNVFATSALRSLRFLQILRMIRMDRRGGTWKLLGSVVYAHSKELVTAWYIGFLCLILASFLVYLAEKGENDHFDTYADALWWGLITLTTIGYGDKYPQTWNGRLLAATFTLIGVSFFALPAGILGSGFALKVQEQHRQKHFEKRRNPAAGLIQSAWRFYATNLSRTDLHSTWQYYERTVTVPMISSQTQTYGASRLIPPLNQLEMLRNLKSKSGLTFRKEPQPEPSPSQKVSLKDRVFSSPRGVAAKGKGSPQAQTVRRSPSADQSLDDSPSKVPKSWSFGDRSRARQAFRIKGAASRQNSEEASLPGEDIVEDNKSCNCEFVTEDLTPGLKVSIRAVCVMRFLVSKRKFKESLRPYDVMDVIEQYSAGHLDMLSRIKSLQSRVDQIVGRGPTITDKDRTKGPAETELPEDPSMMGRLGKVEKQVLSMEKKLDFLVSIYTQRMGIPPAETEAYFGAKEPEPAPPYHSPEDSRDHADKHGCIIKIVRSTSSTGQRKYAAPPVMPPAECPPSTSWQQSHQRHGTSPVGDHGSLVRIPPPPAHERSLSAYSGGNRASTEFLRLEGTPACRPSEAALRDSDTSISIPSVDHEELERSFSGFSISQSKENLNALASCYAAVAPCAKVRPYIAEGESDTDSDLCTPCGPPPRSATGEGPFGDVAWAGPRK
Sequence of Cytochrome P450 3A4 (P08684 whole entry): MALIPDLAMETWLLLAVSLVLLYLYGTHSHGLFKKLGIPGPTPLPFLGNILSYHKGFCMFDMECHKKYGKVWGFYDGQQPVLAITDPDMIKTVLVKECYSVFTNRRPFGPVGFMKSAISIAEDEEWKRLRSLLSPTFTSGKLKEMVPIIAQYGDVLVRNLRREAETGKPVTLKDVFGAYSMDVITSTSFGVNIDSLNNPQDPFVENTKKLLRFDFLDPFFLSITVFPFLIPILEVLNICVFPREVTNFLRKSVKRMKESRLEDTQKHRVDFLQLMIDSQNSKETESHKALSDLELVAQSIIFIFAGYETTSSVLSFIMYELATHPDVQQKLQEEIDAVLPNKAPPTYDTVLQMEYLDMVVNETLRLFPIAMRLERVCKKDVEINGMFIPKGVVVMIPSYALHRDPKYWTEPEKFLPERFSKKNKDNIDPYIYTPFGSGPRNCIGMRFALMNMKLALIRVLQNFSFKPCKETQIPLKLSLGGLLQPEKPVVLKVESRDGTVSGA
Sequence of Cytochrome P450 2D6 (P10635 whole entry): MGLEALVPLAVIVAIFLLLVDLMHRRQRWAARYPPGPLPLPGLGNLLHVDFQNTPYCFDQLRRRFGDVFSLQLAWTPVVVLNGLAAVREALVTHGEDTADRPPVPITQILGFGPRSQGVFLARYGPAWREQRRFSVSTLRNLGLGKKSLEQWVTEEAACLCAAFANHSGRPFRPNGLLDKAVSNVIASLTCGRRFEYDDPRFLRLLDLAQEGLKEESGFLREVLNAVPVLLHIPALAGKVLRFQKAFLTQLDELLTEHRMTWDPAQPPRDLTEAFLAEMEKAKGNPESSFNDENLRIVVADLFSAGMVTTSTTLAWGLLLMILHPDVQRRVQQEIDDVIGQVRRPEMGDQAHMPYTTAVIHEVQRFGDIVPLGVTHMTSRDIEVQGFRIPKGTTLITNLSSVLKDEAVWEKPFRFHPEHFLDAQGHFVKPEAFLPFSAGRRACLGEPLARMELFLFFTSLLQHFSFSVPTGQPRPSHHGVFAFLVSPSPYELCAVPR
Sequence of Cytochrome P450 2B6 (P20813 whole entry, the tested form may be a part): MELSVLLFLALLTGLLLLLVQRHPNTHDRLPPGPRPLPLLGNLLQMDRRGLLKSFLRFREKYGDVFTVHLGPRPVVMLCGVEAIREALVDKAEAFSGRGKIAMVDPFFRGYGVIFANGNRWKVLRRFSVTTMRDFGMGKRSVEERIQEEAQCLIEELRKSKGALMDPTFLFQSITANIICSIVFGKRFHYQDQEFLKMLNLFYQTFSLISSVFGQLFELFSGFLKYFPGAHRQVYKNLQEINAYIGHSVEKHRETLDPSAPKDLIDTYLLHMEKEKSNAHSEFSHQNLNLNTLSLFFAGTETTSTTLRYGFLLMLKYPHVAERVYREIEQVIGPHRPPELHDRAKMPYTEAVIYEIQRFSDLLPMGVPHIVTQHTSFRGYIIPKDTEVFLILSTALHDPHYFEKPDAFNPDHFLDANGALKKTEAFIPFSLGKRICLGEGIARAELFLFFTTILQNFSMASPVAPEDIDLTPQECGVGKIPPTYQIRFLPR
Sequence of Cytochrome P450 2C19 (P33261 whole entry): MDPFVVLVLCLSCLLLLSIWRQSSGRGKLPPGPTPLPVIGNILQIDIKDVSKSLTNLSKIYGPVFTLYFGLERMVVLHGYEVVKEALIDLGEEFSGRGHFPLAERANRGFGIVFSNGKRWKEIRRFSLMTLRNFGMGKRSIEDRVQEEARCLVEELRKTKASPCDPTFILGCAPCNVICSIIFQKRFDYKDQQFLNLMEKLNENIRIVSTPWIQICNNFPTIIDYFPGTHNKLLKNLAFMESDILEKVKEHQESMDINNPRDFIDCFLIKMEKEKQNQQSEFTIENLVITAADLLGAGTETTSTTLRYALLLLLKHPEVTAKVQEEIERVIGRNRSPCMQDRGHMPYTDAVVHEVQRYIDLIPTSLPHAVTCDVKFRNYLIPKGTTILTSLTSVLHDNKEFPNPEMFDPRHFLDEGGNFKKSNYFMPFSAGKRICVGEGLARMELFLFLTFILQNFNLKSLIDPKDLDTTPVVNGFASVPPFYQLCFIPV
Sequence of Potassium voltage-gated channel subfamily KQT member 5 (Homo sapiens) (Q9NR82 whole entry): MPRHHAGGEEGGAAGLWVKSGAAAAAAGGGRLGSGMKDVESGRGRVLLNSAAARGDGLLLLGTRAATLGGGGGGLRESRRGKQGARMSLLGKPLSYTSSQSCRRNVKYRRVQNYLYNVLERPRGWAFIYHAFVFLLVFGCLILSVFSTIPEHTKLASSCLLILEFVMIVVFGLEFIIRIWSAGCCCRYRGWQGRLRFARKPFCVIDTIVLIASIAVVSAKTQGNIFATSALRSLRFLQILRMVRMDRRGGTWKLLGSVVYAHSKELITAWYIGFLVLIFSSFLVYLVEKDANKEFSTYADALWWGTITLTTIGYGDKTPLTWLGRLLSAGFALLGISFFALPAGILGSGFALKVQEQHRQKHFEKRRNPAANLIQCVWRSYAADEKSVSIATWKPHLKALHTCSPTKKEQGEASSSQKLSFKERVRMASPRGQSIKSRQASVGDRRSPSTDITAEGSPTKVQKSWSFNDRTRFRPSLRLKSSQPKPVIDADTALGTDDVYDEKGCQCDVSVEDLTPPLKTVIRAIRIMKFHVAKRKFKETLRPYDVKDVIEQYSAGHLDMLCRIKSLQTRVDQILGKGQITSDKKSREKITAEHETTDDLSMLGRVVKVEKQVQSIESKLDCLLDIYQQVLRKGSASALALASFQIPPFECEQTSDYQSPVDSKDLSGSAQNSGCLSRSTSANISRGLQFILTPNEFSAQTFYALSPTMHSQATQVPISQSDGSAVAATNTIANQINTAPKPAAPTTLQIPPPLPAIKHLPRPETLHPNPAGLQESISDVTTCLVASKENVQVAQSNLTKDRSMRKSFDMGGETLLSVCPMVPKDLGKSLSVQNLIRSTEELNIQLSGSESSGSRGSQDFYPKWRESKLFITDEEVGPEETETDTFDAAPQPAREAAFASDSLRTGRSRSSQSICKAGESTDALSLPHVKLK

For the compound `C#CCN(Cc1ccc(F)cc1)c1cc(C)c(NC(=O)OC)c(C)c1`, the clearance (in general, the volume of plasma or blood freed of the substance per unit of time) in data set [1] is 61.3 mL/min/kg. Further, in [2], the bioavailability (usually dose-corrected exposure relative to a reference, in per cent) came to 24.2%. In addition, the Cmax (in general, the maximum level reached in the sampled fluid or tissue) in data set [3] was determined as 88.2 ng/mL. For the same compound, in [4], the AUC(0-t) (commonly the area under the concentration-time curve up to a stated or last time point) at 24 h is 1130 ng·h/mL. The figures for the half-life in data set [5], in data set [6] and in [7] were 142 min, 23.7 min and 12.5 min, respectively. Besides, the pIC50 – broadly, the negative decadic logarithm of the IC50, by convention in mol/L – against Cytochrome P450 2C19 is less than 4.30; against Cytochrome P450 2D6, less than 4.30; against Cytochrome P450 3A4, less than 4.30; against Cytochrome P450 2B6, 3.85. Also, in the data set on CHO [8], the Activity was -43.1 mV. The Ratio EC50 in data set [9] amounted to 55. The figures for the “Ratio ED50” value in the data set filed under Rattus norvegicus [10] and in the data set filed under Rattus norvegicus [11] were 2 and 18.7, respectively.

With `CCOC(=O)Nc1ccc(NCc2ccc(F)cc2)cc1N` [EZOGABINE], the Activity in data set [12] is -8.03 mV; in the data set on CHO [13], -46.8 mV; in the data set with CHO [14] it was 2.46; in data set [15], 3.04.
